# Assay results: ChEMBL document CHEMBL3102857, “Synthesis and biological evaluation of 6H-pyrido[2',1':2,3]imidazo[4,5-c]isoquinolin-5(6H)-ones as antimitotic agents and inhibitors of tubulin polymerization” (Bioorg Med Chem, 2014)
# Active and inactive are the calls of the source. The rule behind the calls is not given here.
# Assays:
# [1] = system: HeLa; experiment: Antiproliferative activity against human HeLa cells after 72 hrs by SRB assay; type: functional, cell-based
# Outline: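 HeLa cells exposed to compound for 72 h, fixed with cold 10% TCA, stained with SRB in 1% acetic acid. Bound dye dissolved in 10 mM Tris-HCl and read at 515 nm. Inhibition % = [1 − (A515 treated/A515 control)] × 100. IC50 by Logit method, mean ± SD of at least three independent tests.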
# [2] = biological target: T1, Tubulin (Homo sapiens) (UniProt P68371+Q9H4B7+P0DPH7+P68366+Q13509+Q71U36+P04350+Q3ZCM7+P07437+P68363+Q9BQE3+Q6PEY2+Q13885+Q9BVA1+Q9BUF5); experiment: Inhibition of tubulin polymerization (unknown origin) at 20 uM by spectrophotometric analysis; type: protein-complex assay
# Outline: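 Purified tubulin combined with 20 µM compound on ice, then moved to 37 °C. Buffer: 80 mM PIPES pH 6.9, 0.5 mM EGTA, 2 mM MgCl2, 1 mM GTP. Polymerization followed by absorbance at 340 nm.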
# [3] = biological target: T1, Tubulin (Homo sapiens); experiment: Displacement of [3H]-colchicine from tubulin (unknown origin) at 20 uM preincubated for 1 hr followed by radioligand addition measured after 30 mins by competitive binding assay; type: protein-complex assay
# [4] = system: HeLa; experiment: Cell cycle arrest in human HeLa cells assessed as accumulation at G2/M phase at 0.5 uM after 12 hrs by propidium iodide staining-based flow cytometric analysis (reference value: 3%); type: functional
# Outline: (§1)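 Cells given 0.5 µM compound for 12 h, harvested, PBS-washed, fixed in cold 70% ethanol at 4 °C. Stained with propidium iodide ([…] as printed). DNA content analysed by flow cytometry for G0/G1, S and G2/M fractions.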
# [5] = system: HeLa; experiment: Antimitotic activity against human HeLa cells assessed as multipolar mitotic spindle with disordered chromosome organization at 0.5 uM after 12 hrs by DAPI staining-based immunofluorescence microscopic analysis; type: functional, cell-based
# Outline: (§2)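 HeLa cells on glass coverslips, 0.5 µM compound for 12 h; fixed in 4% paraformaldehyde, permeabilized with 0.2% Triton X-100, blocked with 3% BSA. Stained with anti-α-tubulin (1:200) and Alexa Fluor 488 goat anti-mouse IgG (1:100), 1 h each, then DAPI. Imaged by fluorescence and confocal microscopy. Abnormal spindles scored as percentage of total mitotic cells.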
# [6] = system: HeLa; experiment: Antimitotic activity against human HeLa cells assessed as disruption of mitotic spindle assembly at 0.5 uM after 12 hrs by DAPI staining-based immunofluorescence microscopic analysis; type: functional, cell-based; outline: as §2
# [7] = system: HeLa; experiment: Cell cycle arrest in human HeLa cells assessed as decrease in accumulation at S phase at 0.5 uM after 12 hrs by propidium iodide staining-based flow cytometric analysis; type: functional; outline: as §1
# [8] = system: HeLa; experiment: Cell cycle arrest in human HeLa cells assessed as decrease in accumulation at G0/G1 phase at 0.5 uM after 12 hrs by propidium iodide staining-based flow cytometric analysis; type: functional; outline: as §1
SMILES,IC50 [1] [nM],inhibition [2] [%],inhibition [3] [%],also measured
COC(=O)Cn1c(=O)c2ccccc2c2nc3ccccn3c21,> 10000,–,–,–
COc1ccc(Cn2c(=O)c3ccccc3c3nc4cc(C)c(Br)cn4c32)cc1,> 10000,–,–,–
COc1ccc(CCCn2c(=O)c3ccccc3c3nc4ccccn4c32)cc1,> 10000,–,–,–
COc1ccc(Cn2c(=O)c3ccccc3c3nc4ccccn4c32)c(OC)c1,2240,–,–,–
COc1ccc(Cn2c(=O)c3ccccc3c3nc4cccc(C)n4c32)cc1,> 10000,–,–,–
O=c1c2ccccc2c2nc3ccccn3c2n1Cc1ccco1,> 10000,–,–,–
O=c1c2ccccc2c2nc3ccccn3c2n1CCc1ccc(O)cc1,> 10000,–,–,–
COC(=O)CCn1c(=O)c2ccccc2c2nc3ccccn3c21,> 10000,–,–,–
O=c1c2ccccc2c2nc3ccccn3c2n1Cc1ccc2c(c1)OCO2,> 10000,–,–,–
O=c1c2ccccc2c2nc3ccccn3c2n1Cc1ccc(OC(F)(F)F)cc1,> 10000,–,–,–
COc1ccc(Cn2c(=O)c3ccccc3c3nc4c(C)cccn4c32)cc1,> 10000,–,–,–
CN(c1ccc(Cn2c(=O)c3ccccc3c3nc4ccccn4c32)cc1)S(C)(=O)=O,> 10000,–,–,–
CC[C@]1(O)C[C@H]2CN(CCc3c([nH]c4ccccc34)[C@@](C(=O)OC)(c3cc4c(cc3OC)N(C=O)[C@H]3[C@@](O)(C(=O)OC)[C@H](OC(C)=O)[C@]5(CC)C=CCN6CC[C@]43[C@@H]65)C2)C1 [VINCRISTINE],15,77,–,–
COc1ccc(Cn2c(=O)c3ccccc3c3nc4ccccn4c32)cc1OC,> 10000,–,–,–
CC(=O)OCCn1c(=O)c2ccccc2c2nc3ccccn3c21,> 10000,–,–,–
COc1ccc(Cn2c(=O)c3ccccc3c3nc4ccccn4c32)cc1,1800,–,–,Activity [4]: 4%; Activity [7]: Active; Activity [8]: Active
COc1ccc(Cn2c(=O)c3ccccc3c3nc4ccc(Br)c(C)n4c32)cc1,> 10000,–,–,–

# Continued, in another order:
IC50 [1] [nM],inhibition [2] [%],inhibition [3] [%],SMILES,also measured
6600,–,–,COc1ccc(Cn2c(=O)c3ccccc3c3nc4ccc(C)cn4c32)cc1,–
70,76,74,COc1ccc(CCn2c(=O)c3ccccc3c3nc4ccccn4c32)cc1,Activity [4]: 37%; Activity [5]: Active; Activity [6]: Active; Activity [7]: Active; Activity [8]: Active
770,33,21,COc1ccc(CCn2c(=O)c3ccccc3c3nc4ccc(NCCCn5ccnc5)cn4c32)cc1,–
240,27,22,COc1ccc(CCn2c(=O)c3ccccc3c3nc4ccc(NCc5ccccn5)cn4c32)cc1,–
2280,18,20,CCN(CC)CCNc1ccc2nc3c4ccccc4c(=O)n(CCc4ccc(OC)cc4)c3n2c1,–
60,74,78,COc1ccc(CCn2c(=O)c3ccccc3c3nc4ccc(NCc5cccnc5)cn4c32)cc1,Activity [4]: 41%; Activity [5]: Active; Activity [6]: Active; Activity [7]: Active; Activity [8]: Active
120,40,36,COc1ccc(CCn2c(=O)c3ccccc3c3nc4ccc(-n5ccnc5)cn4c32)cc1,–
350,26,34,COc1ccc(CCn2c(=O)c3ccccc3c3nc4ccc(NCCO)cn4c32)cc1,–
1200,15,15,COc1ccc(CCn2c(=O)c3ccccc3c3nc4ccc(NCCN5CCOCC5)cn4c32)cc1,–
100,63,53,COc1ccc(CCn2c(=O)c3ccccc3c3nc4ccc(NCc5ccncc5)cn4c32)cc1,–
